Experiment [1] in a line: Inhibition of constitutively activated GST-tagged human MEK1 S218D/[…] (MEK1DD) mutant assessed blocking of increase in bovine MBP kinase activity of recombinant His6-tagged ERK2 using [gamma32P]ATP by liquid scintillation counting method. The procedure, abridged: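 GST-MEK1DD (50 ng) preincubated 30 min at 30 °C with inhibitor or vehicle and 50 μM ATP plus 5 μCi [γ-32P]ATP, in 20 mM Hepes, 10 mM MgCl2, 1 mM DTT, pH 7.4. His6-ERK2 (300 ng, E. coli-expressed) added for 30 min, then MBP (0.2 mg/mL) for 10 min. Controls run without ERK2. Stopped with Laemmli buffer. IC50 from duplicate determinations.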

For experiment [2], the target named is Dual specificity mitogen-activated protein kinase kinase MEK1/2 (Rattus norvegicus, UniProt Q01986+P36506). The experiment is described as follows: Inhibition of MEK1/2 in rat IEC6 cells assessed as reduction in ERK1/2 loop phosphorylation dosed 30 mins before to stimulation with 10% serum for 5 mins by immunoblotting method. The procedure, abridged: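 IEC-6 cells grown in DMEM/10% FBS, then made quiescent at 95% confluence in serum-free DMEM-Ham's F-12 (1:1) with 15 mM Hepes pH 7.4 and 0.1% BSA for 24 h. Compounds added in DMSO. Lysates immunoblotted for phospho-ERK1/2 (Thr202/Tyr204), with total ERK1/2 and HSC70 as loading controls. Bands quantified by densitometry. IC50 from triplicate determinations.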
A general note: Immunoblotting shows a protein as a band on a membrane.

Experiment [3] in a line: Antiproliferative activity against human HCT116 cells after 5 days by WST1 assay. Conditions: HCT-116, 120 h. The class given is functional, cell-based. The procedure, abridged:
(§1)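 Cells seeded at 2×10^3 (HCT 116, HT-29) or 1.2×10^3 (A-375, A549) per well in DMEM with 10% FBS, 2 mM glutamine and antibiotics. Compounds added in DMSO, with medium changed daily for 5 days. WST-1 then added for 1 h. Absorbance read at 450 nm, reference 620 nm. Triplicate wells.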

The subject of experiment [4] is A549. The experiment is described as follows: Antiproliferative activity against human A549 cells after 5 days by WST1 assay. Format: functional, cell-based. The note with it: A549, 120 h. The procedure, abridged: as §1
Background: Tetrazolium dyes change colour on reduction, which living cells bring about.

The subject of experiment [5] is A-375. Briefly: Antiproliferative activity against human A375 cells after 5 days by WST1 assay. The class given is functional, cell-based. The note with it: A-375, 120 h. The procedure, abridged:
as §1

Experiment [6] concerns HT-29. The experiment is described as follows: Antiproliferative activity against human HT-29 cells after 5 days by WST1 assay. The class given is functional, cell-based. Conditions: HT-29, 120 h. The procedure, abridged: as §1
The species named for experiment [7] is Homo sapiens. The experiment is described as follows: Potency index, ratio of IC50 for PD98059 to IC50 for test compound against constitutively activated GST-tagged human MEK1 S218D/[…] (MEK1DD) mutant.
The target of experiment [8] is Dual specificity mitogen-activated protein kinase kinase 1 (Homo sapiens) (UniProt Q02750). The experiment is described as follows: Inhibition of MEK1 (unknown origin) at 1 uM.
Chain of Dual specificity mitogen-activated protein kinase kinase 1 (Homo sapiens) (Q02750 whole entry): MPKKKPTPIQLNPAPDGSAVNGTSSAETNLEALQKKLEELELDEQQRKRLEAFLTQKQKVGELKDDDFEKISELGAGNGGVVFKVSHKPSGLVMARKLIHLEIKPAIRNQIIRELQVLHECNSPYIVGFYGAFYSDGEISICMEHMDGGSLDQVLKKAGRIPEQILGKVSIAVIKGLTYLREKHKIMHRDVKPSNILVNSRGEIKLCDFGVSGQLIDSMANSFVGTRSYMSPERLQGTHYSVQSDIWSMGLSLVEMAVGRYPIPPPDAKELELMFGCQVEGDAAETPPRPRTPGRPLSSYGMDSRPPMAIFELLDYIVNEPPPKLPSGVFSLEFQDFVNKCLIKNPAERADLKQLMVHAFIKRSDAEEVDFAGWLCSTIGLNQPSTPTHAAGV

The structures appear in SMILES notation. The source made the active and inactive calls. The rule behind the calls is not given here.

As a reminder, the IC50 is the concentration that gives 50% inhibition.

As to `COc1cccc(-c2cc(=O)c3cc(Cl)cc(CCCN)c3o2)c1N`, the IC50 in experiment [1] was 4400 nM.
As to `CCCCNc1cc(Cl)cc2c(=O)cc(-c3cccc(OC)c3N)oc12`, the IC50 in experiment [2] is greater than 100 µM; in experiment [1] it was 1900 nM.
Taken in the same sequence, the figures for `CCOc1cccc(-c2cc(=O)c3ccccc3o2)c1N` were 1 µM and 1900 nM.
For the compound `COc1cccc(-c2cc(=O)c3cc(Cl)cc(NCC[C@H](O)CO)c3o2)c1N`, the IC50 in experiment [2] is 3.1 µM; in experiment [3] it was 13 µM; in experiment [4], 17.4 µM; in experiment [5] it was 10.5 µM; in experiment [6], 3.7 µM; in experiment [1], 220 nM.
For `COCCCNc1cc(Cl)cc2c(=O)cc(-c3cccc(OC)c3N)oc12`, the values for the IC50 in experiment [2] and in experiment [1] were greater than 100 µM and 9100 nM, respectively.
Consider `COc1cccc(-c2cc(=O)c3ccccc3o2)c1N`, for which the figures for the IC50 in experiment [2], in experiment [6] and in experiment [1] were 4.2 µM, 4 µM and 2000 nM, respectively.
As for `COc1cccc(-c2cc(=O)c3cc(Cl)cc(NCc4ccccc4)c3o2)c1N`, the figures for the IC50 in experiment [2] and in experiment [1] were greater than 100 µM and 1400 nM, respectively.
For the compound `COc1cccc(-c2cc(=O)c3cc(Cl)cc(NCCCO)c3o2)c1N`, the IC50 in experiment [2] worked out at 1.6 µM; in experiment [3], 10.3 µM; in experiment [4], 12 µM; in experiment [5], 5.9 µM; in experiment [6] it was 1.6 µM; in experiment [1] it was 30 nM. Further, in experiment [7], the Ratio IC50 was less than 100. For the same compound, the inhibition entry in experiment [8] was “Active”.
Regarding `COc1cccc(-c2cc(=O)c3cc(Cl)ccc3o2)c1N`, the results for the IC50 in experiment [2] and in experiment [1] were greater than 100 µM and 6400 nM, respectively.
On to `COc1cccc(-c2cc(=O)c3cc(Cl)cc(NC4CCOCC4)c3o2)c1N`, for which the IC50 is greater than 100 µM in experiment [2] and 1100 nM in experiment [1].
For `COc1cccc(-c2cc(=O)c3cccc(NCC[C@H](O)CO)c3o2)c1N`, in experiment [2], the IC50 was 0.073 µM.
Take `COc1cccc(-c2cc(=O)c3cccc(NCCCO)c3o2)c1N`: in experiment [2], the IC50 is 0.097 µM.
As for `COc1cccc(-c2cc(=O)c3cc(Cl)cc(NC(C)C)c3o2)c1N`, the IC50 in experiment [2] is greater than 100 µM; in experiment [1], 2700 nM.
For `COc1cccc(-c2cc(=O)c3cc(Cl)cc(NCCCN(C)C)c3o2)c1N`, the IC50 is greater than 100 µM in experiment [2] and 6800 nM in experiment [1].
On the same counts, the results for `COc1cccc(-c2cc(=O)c3cc(Cl)cc(NCCCN)c3o2)c1N` are greater than 100 µM and 10300 nM.

Source of the values: ChEMBL document CHEMBL3352752, “Towards the development of chromone-based MEK1/2 modulators” (Eur J Med Chem, 2014).
